# How the values were obtained:
# Type in all cases: cell-based
# Kv1.1 = Kv1.1 (Homo sapiens, UniProt Q09470); experiment: BL-1249 on helix bundle-crossing gated channel Kv1.1; details: result in words
# TREK-1 L304C = target: T1, TREK-1 L304C (Homo sapiens, UniProt O95069, L304C); experiment: Cysteine-modification protection: MTS-TBAO modification of TREK-1 L304C; details: 10 μM MTS-TBAO; BL-1249 50 μM, ML335 50 μM, 2-APB 1 mM; result in words
# T1 sequence (O95069 1-426 L304C): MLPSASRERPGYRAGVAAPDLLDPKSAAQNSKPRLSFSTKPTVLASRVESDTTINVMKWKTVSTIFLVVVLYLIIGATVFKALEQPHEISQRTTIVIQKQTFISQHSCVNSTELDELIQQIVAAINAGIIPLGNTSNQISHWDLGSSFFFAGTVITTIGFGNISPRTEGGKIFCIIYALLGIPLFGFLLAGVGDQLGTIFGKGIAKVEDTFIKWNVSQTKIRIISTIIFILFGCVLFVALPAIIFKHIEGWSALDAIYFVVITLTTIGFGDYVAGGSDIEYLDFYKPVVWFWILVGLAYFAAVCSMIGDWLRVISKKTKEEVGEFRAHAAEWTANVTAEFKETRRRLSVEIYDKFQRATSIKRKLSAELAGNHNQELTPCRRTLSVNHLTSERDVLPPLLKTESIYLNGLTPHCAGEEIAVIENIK
# Kir1.1 = target: T2, Kir1.1 (Homo sapiens, UniProt P48048); experiment: BL-1249 on helix bundle-crossing gated channel Kir1.1; details: result in words
# T2 sequence (P48048 1-391): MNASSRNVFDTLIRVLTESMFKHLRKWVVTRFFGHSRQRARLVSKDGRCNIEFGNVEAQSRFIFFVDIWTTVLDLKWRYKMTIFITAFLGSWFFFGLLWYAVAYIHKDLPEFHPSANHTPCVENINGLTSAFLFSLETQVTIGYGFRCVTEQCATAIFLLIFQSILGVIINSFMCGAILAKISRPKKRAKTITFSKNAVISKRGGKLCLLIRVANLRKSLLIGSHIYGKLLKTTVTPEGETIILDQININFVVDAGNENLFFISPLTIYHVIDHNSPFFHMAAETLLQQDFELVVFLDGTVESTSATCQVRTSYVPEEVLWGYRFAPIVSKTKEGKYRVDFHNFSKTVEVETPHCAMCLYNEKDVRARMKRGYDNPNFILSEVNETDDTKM
# THIK-1 = target: T3, THIK-1 (Homo sapiens, UniProt Q9HB14); experiment: Extended screening of K2P channels with BL-1249: THIK-1; details: result in words
# T3 sequence (Q9HB14 1-408): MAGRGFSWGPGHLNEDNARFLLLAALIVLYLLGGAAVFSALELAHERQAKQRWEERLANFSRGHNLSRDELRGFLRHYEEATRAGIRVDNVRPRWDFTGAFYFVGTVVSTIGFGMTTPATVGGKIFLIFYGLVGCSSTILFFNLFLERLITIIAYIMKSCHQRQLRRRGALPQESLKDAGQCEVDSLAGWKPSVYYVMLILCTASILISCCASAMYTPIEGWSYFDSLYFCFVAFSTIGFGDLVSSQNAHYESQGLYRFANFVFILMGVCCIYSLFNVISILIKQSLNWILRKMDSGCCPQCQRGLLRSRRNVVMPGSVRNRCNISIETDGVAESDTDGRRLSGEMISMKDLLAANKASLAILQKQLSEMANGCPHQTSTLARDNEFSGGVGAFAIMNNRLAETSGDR
# Kv3.1 = target: T4, Kv3.1 (Homo sapiens, UniProt P48547); experiment: BL-1249 on helix bundle-crossing gated channel Kv3.1; details: result in words
# T4 sequence (P48547 1-511): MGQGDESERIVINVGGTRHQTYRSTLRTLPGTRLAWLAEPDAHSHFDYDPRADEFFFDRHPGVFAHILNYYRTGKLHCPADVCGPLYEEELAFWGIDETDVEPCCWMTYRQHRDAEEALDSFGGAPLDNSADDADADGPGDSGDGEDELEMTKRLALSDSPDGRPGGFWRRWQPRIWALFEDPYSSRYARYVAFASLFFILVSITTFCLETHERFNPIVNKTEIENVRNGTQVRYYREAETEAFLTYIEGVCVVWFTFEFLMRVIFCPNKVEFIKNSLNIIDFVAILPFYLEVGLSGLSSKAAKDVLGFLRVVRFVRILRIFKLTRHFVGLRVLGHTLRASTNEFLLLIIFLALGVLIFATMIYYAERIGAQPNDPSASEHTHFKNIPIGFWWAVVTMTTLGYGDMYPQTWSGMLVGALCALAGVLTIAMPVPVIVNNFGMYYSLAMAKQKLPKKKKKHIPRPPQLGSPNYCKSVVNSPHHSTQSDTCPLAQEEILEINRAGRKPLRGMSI
# TALK-2 = target: T5, TALK-2 (Homo sapiens, UniProt Q96T54); experiment: TALK-2 currents in inside-out patches; details: result in words
# T5 sequence (Q96T54 1-332): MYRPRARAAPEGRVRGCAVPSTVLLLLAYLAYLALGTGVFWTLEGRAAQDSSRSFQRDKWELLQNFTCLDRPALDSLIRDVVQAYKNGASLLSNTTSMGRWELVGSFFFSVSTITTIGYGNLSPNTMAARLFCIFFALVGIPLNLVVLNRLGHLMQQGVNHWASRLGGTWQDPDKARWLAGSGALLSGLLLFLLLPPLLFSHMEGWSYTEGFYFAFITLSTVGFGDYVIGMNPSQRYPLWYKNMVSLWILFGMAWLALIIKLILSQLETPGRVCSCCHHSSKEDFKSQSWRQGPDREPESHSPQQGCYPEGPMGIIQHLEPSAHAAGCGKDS
# Outline: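 TALK-2 currents were recorded in inside-out patches from Xenopus oocytes. Fold activation was measured with 50 μM test compound or 1 mM 2-APB, applied at several intracellular pH values.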
# Kv1.1, sequence (Q09470 whole entry): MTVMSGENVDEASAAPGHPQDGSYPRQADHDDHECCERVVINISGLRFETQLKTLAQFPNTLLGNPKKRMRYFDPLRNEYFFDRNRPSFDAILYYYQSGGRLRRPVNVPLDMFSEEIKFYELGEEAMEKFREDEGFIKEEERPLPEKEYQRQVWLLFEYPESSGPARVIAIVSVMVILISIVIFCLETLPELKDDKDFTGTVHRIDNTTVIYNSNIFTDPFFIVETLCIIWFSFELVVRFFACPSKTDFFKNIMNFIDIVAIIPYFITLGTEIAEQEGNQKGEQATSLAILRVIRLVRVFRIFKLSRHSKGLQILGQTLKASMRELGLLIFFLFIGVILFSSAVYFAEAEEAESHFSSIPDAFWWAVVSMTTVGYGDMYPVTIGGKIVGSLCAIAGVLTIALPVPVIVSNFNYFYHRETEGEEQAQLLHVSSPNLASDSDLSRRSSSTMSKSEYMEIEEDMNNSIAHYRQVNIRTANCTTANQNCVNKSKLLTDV
compound,measurement,setting,value
c1ccc(-c2nn[nH]n2)c(Nc2cccc3c2CCCC3)c1 [BL-1249],activation of Kv1.1,Kv1.1,not activated
same,time course of irreversible pore blockade by MTS-TBAO,TREK-1 L304C,markedly slowed
same,activation of Kir1.1,Kir1.1,not activated
same,activation of THIK-1,THIK-1,potent activation
same,activation of Kv3.1,Kv3.1,not activated
same,activation of TALK-2,TALK-2; extended screening,potent activation
same,pH dependence of TALK-2 activation,"TALK-2; lowering pHi to 5, 50 μM BL-1249 or 1 mM 2-APB",potency dropped strongly

# Reference: publication PMC6982535 (Science (New York, N.Y.), 2019)
